# Screening data as filed in PubChem BioAssay.
# Compounds with a hit are over-represented: about 0.89% of the library has one in this group of screens.
# Arrestin-AP2 inh: blocks beta-arrestin peptide binding to AP2 adaptin; FITC-arrestin peptide / GST-AP2 beads, flow cytometry; AP2 beta2 appendage carries R879A mutation; AID 504490; hit rate 0.31% among 340,000; inhibition, % at 10 µM;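 active = inhibition above a set limit, near 3 SD of compounds lacking own fluorescence, cut at about 54% in these data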;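 also: plate controls were DMSO wells for no effect and 5 µM unlabelled arrestin peptide for full effect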
#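 test system = AP2 appendage R879A on GSH beads | buffer or medium = PBS plus Tween 20 (0.05%) and BSA (0.1%) | incubation = 12 min plus 1 h, RT | detection = bead flow cytometry, FITC channel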
# V-ATPase pHluor: yeast V-ATPase proton transport regulation by pHLuorin; response, % at 10 µM; AID 504577; S. cerevisiae, pHLuorin cytosolic pH fluorescence; hit rate 0.37% among 350,000; in the data active = response mostly above about 7.3%, no sharp cut-off; inactive = mostly below about 5.4%; also: actives read high
# NTR1 agonist: agonists of human neurotensin receptor NTR1 | P30989 | NTR1-U2OS beta-arrestin-GFP spot imaging, agonist mode | activation, % at 20 µM | hit rate 0.17% among 330,000;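 active = activation at or above 40% of the spot to cytoplasm intensity ratio, with at least 20 cells analyzed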;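 also: 0% = DMSO without peptide and 100% = 100 nM NTR1 peptide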
# Target sequence (P30989 whole entry, looked up): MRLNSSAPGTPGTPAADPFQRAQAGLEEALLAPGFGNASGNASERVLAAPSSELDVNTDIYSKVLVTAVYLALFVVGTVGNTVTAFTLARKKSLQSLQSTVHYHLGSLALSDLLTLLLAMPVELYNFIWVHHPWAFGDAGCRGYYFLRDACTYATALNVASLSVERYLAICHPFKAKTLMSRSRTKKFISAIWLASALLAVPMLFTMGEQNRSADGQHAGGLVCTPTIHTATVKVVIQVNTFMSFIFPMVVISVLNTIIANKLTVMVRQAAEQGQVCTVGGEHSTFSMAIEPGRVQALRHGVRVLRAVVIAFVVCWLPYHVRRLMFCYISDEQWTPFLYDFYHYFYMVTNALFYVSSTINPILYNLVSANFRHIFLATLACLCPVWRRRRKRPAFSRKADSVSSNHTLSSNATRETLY
# beta cell repl: inducers of beta-cell replication in MIN6 cells; hit rate 0.29% among 330,000; AID 2380; proliferation, % at 10 µM; MIN6 cells proliferation, ATPlite luminescence, 48 h; cells starved in 0.2% serum; 100% = growth in 10% serum;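 active = compounds whose signal lies at least 3.5 SD above the mean of all wells on their plate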;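 also: 0% = DMSO-treated cells in low-serum medium and 100% = 10% serum control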
# XiGFP reactiv: reactivates the inactive X chromosome in mouse fibroblasts. XiGFP mouse fibroblasts, % GFP-positive cells imaging, 3 d; cells co-treated with 5-aza-dC sensitizer; scaled so ellipticine positive control = 100%. activation, % at 7.58 µM. hit rate 0.055% among 360,000. AID 743238;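 active = mean normalized replicate activation at least 10% and every replicate at or above 10%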;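 also: 0% = median of on-plate neutral control wells and 100% = ellipticine 6 µM median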
#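 Material: XiGFP fibroblasts, SV40-immortalized. Buffer or medium: DMEM plus 5-aza-dC sensitizer. Compound: single concentration per compound, delivered by pin transfer. Times: 3 days compound exposure. Controls: ellipticine 6 µM.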
# T cell HTS: T cell immune modulation candidate. 2C CD8+ T cell-vesicle binding, flow cytometry; hits give low values. response (vesicle binding), % at 7 µM. hit rate 0.068% among 330,000. AID 2052;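 active = response, share of CD8 T cells binding vesicles, and their 90th percentile fluorescence all below set limits, cut at about 80% in these data, passing the limit was not always enough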;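 also: values below 100% mean blocked vesicle binding to the CD8+ T cells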
#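 Also added: QL9-peptide-loaded Drosophila micro-vesicles bearing Ld, ICAM-1 and B7-1; Test system: purified 2C TCR transgenic mouse naive CD8+ T cells; Measured by: cytometric PE anti-B7-1 and Alexa647 anti-CD8 signals after 1% paraformaldehyde fixation; Timing: binding step 1.5 h, 37 °C, antibody labelling 20 min, ice.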
# Starred values were filed as active, the others as inactive; i = inactive; x = no result given.
SMILES,Arrestin-AP2 inh,V-ATPase pHluor,NTR1 agonist,beta cell repl,XiGFP reactiv,T cell HTS
CC(=O)N1CCN(c2ccccc2NC(=O)c2cc(Br)ccc2Cl)CC1,10,18*,0,1,x,196
CCOC(=O)C(C)CC(C)C(=O)N1CCOCCOCCN(C(=O)C(C)CC(C)C(=O)OCC)CCOCC1 (centres undefined),10,-4,0,0,x,531
O=C(NNc1c(F)c(F)cc(F)c1F)c1cc2ccccc2oc1=O,-10,0,-1,-4,0,0.0*
Cc1ccc(S(=O)(=O)N2CCN(C(=O)CNC(=O)c3ccc(Cl)cc3)CC2)cc1,5,6,-1,-4,0,37*
COC(=O)[C@]1(C)N[C@H](CN(C)S(=O)(=O)c2ccc(OC(F)(F)F)cc2)[C@@H]2C(=O)N(C)C(=O)[C@@H]21,6,3,0,1,0,0.0*
CCOC(=O)C(C(=O)OCC)C(C(=O)OCC)N1CCOCC1 (centres undefined),23,12*,6,-5,x,150
O=S(=O)(c1ccc(Cl)cc1)N1CCC(O)(c2cccnc2)CC1,43,-1,0,1,x,0.0*
COc1ccc(CC2(CO)CCN(Cc3cccc(OC)c3OC)CC2)cc1,7,15*,0,-1,1,190
C[C@@H]1CN([C@@H](C)CO)C(=O)c2cc(-c3cccnc3)cnc2O[C@@H]1CN(C)Cc1ccccc1,x,x,x,x,0,x
Nc1cc(Cl)ccc1Oc1ccc2ccccc2c1,13,16*,4,-2,x,521
O=[N+]([O-])c1cc2no[n+]([O-])c2cc1N1CCCCC1,37,42*,x,x,0,x
O=C(COc1ccccc1)NNC(=O)c1cc2ccccc2oc1=O,-4,-3,-2,1,0,346
C[C@@H]1CN(C)C(=O)c2cc(N)ccc2O[C@@H]1CN(C)C,x,x,x,x,0,x
CC(C)NC(=O)N(C)C[C@H]1Oc2ccc(N)cc2CC(=O)N(C)C[C@@H]1C,x,x,x,x,0,x
CCOC(=O)C1=C(C)NC(C)=C(C(=O)OCC)C1c1ccccc1/C=C/C(=O)OC(C)(C)C,x,x,47*,-8,x,409
CNC[C@@H]1Oc2ccc(N(C)C)cc2CC(=O)N(C)C[C@H]1C,x,x,x,x,0,x
C[C@@H]1CCCCO[C@H](CN(C)C(=O)Nc2ccc(F)cc2)[C@H](C)CN([C@@H](C)CO)C(=O)c2cc(NC(=O)Nc3ccc(C(F)(F)F)cc3)ccc2O1,x,x,x,x,0,x
O=C(C[C@H]1C[C@H]2c3cc(NS(=O)(=O)c4ccc(F)cc4)ccc3O[C@H]2[C@H](CO)O1)NCc1ccccn1,x,x,x,x,0,x
C[C@@H]1CN([C@@H](C)CO)C(=O)c2cc(C#CC3CC3)cnc2O[C@@H]1CN(C)C(=O)c1ccncc1,x,x,x,x,-1,x
N=c1c2c(-c3ccccc3)c(-c3ccccc3)n(Cc3ccco3)c2ncn1Cc1ccco1,13,-1,42*,-6,x,190
CCOC(=O)C1=C(O)/C(=C\c2ccc(O)c(OCC)c2)N=C1C,-2,-2,3,1,0,218
CCOc1cc(/C=C2\SC(=O)N=C2N)ccc1O,0,-1,-1,0.0*,0,362
O=C(NC1CCCCC1)C1CCCN1C(=O)Nc1ccccc1 (centres undefined),-5,-2,0,0,0,149
CCOC(=O)c1c(CSc2ccc(CC)cc2)oc2ccc(O)c(CN(C)C)c12,29,7.6*,14,-7,0,218
CCC(=O)Nc1cccc(NC(=O)c2ccc(C)cc2Cl)c1,44,16*,0,-2,0,279
SMILES,Arrestin-AP2 inh,V-ATPase pHluor,NTR1 agonist,beta cell repl,XiGFP reactiv,T cell HTS
CCOC(=O)C1=C(C)NC(C)=C(C(=O)OCC)C1/C=C/c1ccccc1OC,-6,4,14,0,0,179
Cc1ccc(-c2nc(CS(=O)CC(=O)NCCCN3CC(C)CC(C)C3)c(C)o2)cc1 (centres undefined),3,-4,0,0,22*,i
CO[C@H]1CN(C)C(=O)c2ccc(NS(=O)(=O)C3CCCCC3)cc2OC[C@@H](C)NC[C@@H]1C,x,x,x,x,0,x
COc1cc2c3nnc(-c4ccc(F)cc4)c-3cn(Cc3cccc(C)c3)c2cc1OC,-51,-2,124*,-6,82*,919
Cc1ccc(C(C[N+](=O)[O-])n2nc(C)cc2C)cc1 (centres undefined),-6,7,51*,-7,x,137
CC(C)c1ccc(NC(=O)C2CCCCC2C(=O)O)cc1 (centres undefined),1,14*,-1,-4,x,100
Cc1ccc(S(=O)(=O)NCC(C)n2nc(C)cc2C)cc1 (centres undefined),24,-3,0,0,0,420
COc1ccc(CCNc2oc(COc3ccc(Br)cc3)nc2C#N)cc1OC,10,10.0*,8,-6,0,335
COCCNC(=O)C1CCN(Cc2cccc(OCc3ccccc3)c2)CC1,4,13*,1,-2,0,162
CN(C(=O)COC(=O)c1ccc2c(c1)OCO2)C1CCS(=O)(=O)C1 (centres undefined),18,23*,2,-2,x,274
CCOC(=O)c1ccccc1NC(=O)COC(=O)CCC(=O)c1ccccc1,23,0,2,2,0,143
CCC(=O)Nc1cccc(NC(=O)c2ccccc2Cl)c1,10,2,0,3,0,124
CCCOC(=O)COC(=O)c1ccccc1NC(=O)c1ccccc1,0,20*,0,-1,0,258
COC(=O)[C@]1(C)N[C@H](CN(C)S(=O)(=O)c2ccc(C(C)(C)C)cc2)[C@@H]2C(=O)N(C)C(=O)[C@@H]21,-4,-1,-2,-2,0,215
O=C(NC1CCCC1)C1CCCN1C(=O)Nc1ccc(Cl)cc1 (centres undefined),18,-5,2,1,x,0.0*
C[C@@H]1C/C=C/C[C@H](c2ccc3c(c2)OCO3)NC(=O)[C@@H](C)N(C)C(=O)c2ccccc2O1,x,x,x,x,0,x
C/C(=N\NC(=O)COc1ccc(C#N)cc1)c1ccccc1OC(F)F,-3,-1,0,6.9*,0,133
C[C@H]1CN([C@@H](C)CO)C(=O)c2cc(C#CCN(C)C)cnc2O[C@H]1CN(C)C,x,x,x,x,0,x
CC=Cc1ccc2n(c1=O)C[C@@H]1[C@@H](CO)[C@H](C(=O)NCCC)N(CC3CC3)[C@H]21 (mixture of isomers),x,x,x,x,0,x
O=c1ccc(N=Nc2ccccc2)ccc1O,6,44*,x,x,0,180
COc1ccc(CC2(CO)CCN(Cc3cccnc3)CC2)cc1,8,0,2,-2,0,313
